Bioassay records deposited in PubChem BioAssay by several laboratories.
Dynein cargo inh: inhibitors of GR-EGFP nuclear translocation, primary screen, dynein cargo transport inhibitor project, imaging, high-content, 3617.4 mouse cells. test concentration mostly 20 µM; stimulated with dexamethasone, 1 µM; hits give low values. z-score, hits read low. hit rate 0.47% among 220,000;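 active means plate z-score of nuclear minus cytoplasmic receptor signal below a set negative limit, without overly bright fluorescence or cell loss, cut at about -3.5 in these data, passing the limit was not always enough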;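 further: z-score of nuclear minus cytoplasmic ring GR-EGFP intensity difference per well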
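Also added: dexamethasone, 1.0 µM final. Medium: tet-free, stripped-serum medium. Detection: fixed, Hoechst-stained cells imaged at 10x for EGFP. Read-out: nuclear-to-cytoplasmic GR-EGFP distribution per well. Times: induction 48 h, compound 1 h, agonist 30 min.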
S1P3 antag: S1P3 receptor antagonists, primary screen, cell-based; inhibition, % at 4.98 µM; CHO S1P3 NFAT-BLA reporter, FRET fluorescence, antagonist mode; hit rate 0.27% among 170,000; Sphingosine 1-phosphate receptor 3 (Homo sapiens), Q99500;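 active means inhibition above the plate cutoff, the mean inhibition of test wells on that plate plus 3 SD, cut at about 28% in these data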;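 further: cells challenged with S1P at its EC80 of 0.8 µM; blue over green emission ratio from cleaved BLA substrate after 4 h stimulation; 0% = S1P-stimulated wells and 100% = unstimulated DMSO-only wells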
Target sequence (Q99500 whole entry, looked up): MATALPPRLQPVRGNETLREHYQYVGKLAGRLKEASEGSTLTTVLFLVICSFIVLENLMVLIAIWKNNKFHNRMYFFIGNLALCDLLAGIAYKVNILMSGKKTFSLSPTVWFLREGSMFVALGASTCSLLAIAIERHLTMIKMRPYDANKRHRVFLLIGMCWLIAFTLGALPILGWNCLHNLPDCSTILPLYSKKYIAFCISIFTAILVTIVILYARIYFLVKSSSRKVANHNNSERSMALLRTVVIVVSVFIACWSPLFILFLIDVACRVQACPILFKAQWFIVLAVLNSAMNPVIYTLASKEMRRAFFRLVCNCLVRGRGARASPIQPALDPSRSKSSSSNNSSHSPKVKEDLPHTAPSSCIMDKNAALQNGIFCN
Biofilm kill mix: clotrimazole potentiators killing C. albicans biofilm, primary screen, 4-compound mixtures. C. albicans biofilm persisters + clotrimazole, fluorescence viability; primary screen in compound mixtures of four per well. inhibition, % at 7.6 µM. hit rate 0.02% among 120,000;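 active means inhibition above 30.3% in the primary screen of four-compound pools, then above 30% when the compound was retested; inconclusive means passed the primary limit but could not be retested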;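 further: compounds exposed to preformed 24 h biofilms for 48 h; 0% = untreated biofilm control and 100% = clotrimazole plus chlorhexidine kill blank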
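System: C. albicans CAF4-2 wild-type biofilms; Medium: RPMI/MOPS medium, pH 7.0; Reagent: Clotrimazole, 50 µg/mL; Times: biofilm formation 24 h, compound exposure 48 h, 37 °C; Detection: 2-h Alamar Blue fluorescence, 535/590 nm excitation/emission; Evaluation: percent inhibition of biofilm viability.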
S1P4 ag: S1P4 receptor agonists, primary screen, cell-based | Sphingosine 1-phosphate receptor 4 (Homo sapiens), O95977 | S1P4-expressing cell line, agonist reporter assay | activation, % at 4.98 µM | hit rate 0.35% among 220,000 | AID 1509, 2009; in the data active means activation above about 11%;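 further: 0% = DMSO vehicle and 100% = reference agonist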
Tb hexokinase: Trypanosoma brucei hexokinase 1 inhibitors, primary screen, biochemical, G6PDH-coupled NADH absorbance, MLSCN library. hexokinase 1 [Trypanosoma brucei]. recombinant TbHK1, G6PDH-coupled NADH A340. inhibition, % at 10 µM. hit rate 0.11% among 220,000. AID 1430, 2008;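 active means inhibition of 50% or more in the single-dose primary screen; inactive means inhibition below 50%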
S1P4 antagonist: S1P4 receptor antagonists, primary screen, cell-based | Sphingosine 1-phosphate receptor 4 (Homo sapiens), O95977 | S1P4-expressing cells, antagonist mode, reporter read-out | inhibition, % at 4.98 µM | hit rate 0.26% among 220,000; in the data active means inhibition above about 29%;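 further: 0% = wells stimulated with agonist and 100% = vehicle wells without agonist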
Dynein inh conf: dynein cargo transport inhibitors, GR-EGFP translocation, confirmation, imaging, high-content imaging, GR-EGFP cells; AID 463116, 2010; hit rate 69% among 1,000; shares compounds with Dynein cargo inh; calls only at 20 µM; 3617.4 GR-EGFP nuclear translocation imaging, dexamethasone-induced;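 active means inhibition of receptor movement into the nucleus at or above a set limit in both runs, with normal cell brightness and cell count; inconclusive means limit reached in only one run, brightness and count normal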;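 further: dexamethasone at 1 µM final in well for 30 min; nuclear minus cytoplasmic GR-EGFP mean intensity difference in channel 2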
An asterisk follows results filed as active. A selection: hits, their analogues and other compounds. The true share with any hit is near 1.3%.

Screening CSc1nnc(CCCCCCCCc2nnc(SC)o2)o1 returned Dynein cargo inh 0.41, S1P3 antag -10, Biofilm kill mix 12, S1P4 ag 0, Tb hexokinase 2 and S1P4 antagonist -2.
O=C(Cn1c(=O)oc2cc(S(=O)(=O)NCc3ccccc3)ccc21)N1CCCC1 was read as Dynein cargo inh -5.2*, S1P3 antag -6, Biofilm kill mix 26, S1P4 ag 1, Tb hexokinase 3, S1P4 antagonist -6 and Dynein inh conf inactive.
`CCN(Cc1cc(=O)n2ccsc2n1)Cc1nc2cc(OC)c(OC)cc2c(=O)[nH]1` gave Dynein cargo inh -0.85, S1P3 antag -10, Biofilm kill mix 20, S1P4 ag -1, Tb hexokinase 0 and S1P4 antagonist 5.
For CC(=O)c1ccc(Nc2ccc(-c3ccccc3C)nn2)cc1 the results were Dynein cargo inh -0.048, S1P3 antag -6, Biofilm kill mix 20, S1P4 ag 0, Tb hexokinase -40 and S1P4 antagonist -4.
`COc1ccc2nc(N3CCCC3)c(C#N)cc2c1` gave Dynein cargo inh -4.2*, S1P3 antag -23, S1P4 ag 0, Tb hexokinase 10, S1P4 antagonist 0 and Dynein inh conf inactive.
COc1cc(N2CCCC2)c(OC)cc1/C=C1/NC(=S)NC1=O was read as Dynein cargo inh -4.4, S1P3 antag 4, Biofilm kill mix -5, S1P4 ag -1, Tb hexokinase -1, S1P4 antagonist 2 and Dynein inh conf inactive.
`COCCN=c1scc(-c2ccco2)n1/N=C/c1ccc(O)c(O)c1O` gave Dynein cargo inh -1.3, S1P3 antag -29, Biofilm kill mix -9, S1P4 ag 2, Tb hexokinase 3 and S1P4 antagonist -17.
For CCOC(=O)C1=C(CN2CC(C)CC(C)C2)NC(=O)NC1c1ccc2c(c1)OCO2 (stereo not given) the results were Dynein cargo inh -0.16, S1P3 antag -8, Biofilm kill mix 23, S1P4 ag 1, Tb hexokinase -1 and S1P4 antagonist -5.
`CCn1nc([N+](=O)[O-])c(C(C#N)c2nc3cc(C(F)(F)F)ccc3s2)c(Cl)c1=O` (stereo not given) gave Dynein cargo inh -4.4*, S1P4 ag 2, Tb hexokinase -13, S1P4 antagonist 11 and Dynein inh conf active.
Screening CC(=O)Nc1ccc(NC(=O)CCC(=O)NCCO)cc1 returned Dynein cargo inh -0.7, S1P3 antag 12, S1P4 ag 2, Tb hexokinase 35 and S1P4 antagonist -10.
Screening Cn1c(SCC(=O)c2ccccc2)nnc1C1COc2ccccc2O1 (stereo not given) returned Dynein cargo inh -0.38, S1P3 antag 14, Biofilm kill mix 8, S1P4 ag 1, Tb hexokinase -4 and S1P4 antagonist -6.
For CC(=O)NCc1ccc(C(=O)CCl)cc1 the results were Dynein cargo inh -6.8*, S1P3 antag -15, Biofilm kill mix 10, S1P4 ag 1, Tb hexokinase -1, S1P4 antagonist -15 and Dynein inh conf active.
For O=C(NCc1ccccn1)c1coc(=O)c(Br)c1 the results were Dynein cargo inh -4.1*, S1P4 ag 3, Tb hexokinase -22, S1P4 antagonist -9 and Dynein inh conf inactive.
Screening CC(C)C[C@H](N)c1nnc(S(=O)(=O)Cc2cccc(F)c2)o1 returned Dynein cargo inh -4.9*, S1P3 antag -26, S1P4 ag 1, Tb hexokinase 1, S1P4 antagonist -7 and Dynein inh conf active.
CCc1sc(C(C2C(=O)CC(C)(C)CC2=O)C2C(=O)CC(C)(C)CC2=O)cc1[N+](=O)[O-] was read as Dynein cargo inh -5.2*, S1P3 antag 2, Biofilm kill mix 19, S1P4 ag 1, Tb hexokinase -4, S1P4 antagonist -3 and Dynein inh conf inactive.
For COc1cccc(Sc2ccccc2/C=N/NC(N)=O)c1 the results were Dynein cargo inh 0.57, S1P3 antag 2, Biofilm kill mix 24, S1P4 ag 1, Tb hexokinase 1 and S1P4 antagonist 2.
Screening CCC(=O)Nc1cccc(C(=O)/C=C/c2ccc(F)cc2)c1 returned Dynein cargo inh -4.8*, S1P3 antag -11, Biofilm kill mix 6, S1P4 ag 0, Tb hexokinase -18, S1P4 antagonist 25 and Dynein inh conf active.
`CC(C)(C)NC(=O)CN(c1cccc([N+](=O)[O-])c1)S(=O)(=O)c1ccccc1` gave Dynein cargo inh -0.0083, S1P3 antag -20, Biofilm kill mix 21, S1P4 ag 1, Tb hexokinase 2 and S1P4 antagonist -13.
For Cc1occc1-c1nnc(SCC(=O)N2CCc3ccccc32)o1 the results were Dynein cargo inh -4*, S1P3 antag -13, S1P4 ag -3, Tb hexokinase 4, S1P4 antagonist -17 and Dynein inh conf inactive.
Screening CC(=O)NCc1ccc(C(=O)CCl)s1 returned Dynein cargo inh -5*, S1P3 antag -2, Biofilm kill mix 6, S1P4 ag -1, Tb hexokinase -3, S1P4 antagonist 16 and Dynein inh conf active.
`Cn1ccnc1Sc1cc(NCCCO)c([N+](=O)[O-])c2nonc12` gave Dynein cargo inh -4.9*, S1P3 antag -6, Biofilm kill mix 9, S1P4 ag -1, Tb hexokinase -21, S1P4 antagonist -11 and Dynein inh conf active.
`COc1ccc(C(C(=O)OC(C)CN(C)C)c2ccccc2)cc1` (stereo not given) gave Dynein cargo inh -1.1, S1P3 antag 15, S1P4 ag 1, Tb hexokinase 1 and S1P4 antagonist 5.
For Oc1ccc2ccccc2c1CN1CCN(c2ccccc2F)CC1 the results were Dynein cargo inh 2.6, S1P3 antag -30, S1P4 ag 3, Tb hexokinase -1 and S1P4 antagonist -3.
`COc1ccccc1C(=O)/C=C/c1ccc(N2CCCCC2)c([N+](=O)[O-])c1` gave Dynein cargo inh -5.4*, S1P3 antag 5, Biofilm kill mix 7, S1P4 ag 1, Tb hexokinase -1, S1P4 antagonist 18 and Dynein inh conf active.
For COc1ccc(NC(=O)CSc2nc3ccsc3c(=O)n2CCCCCC(=O)O)cc1 the results were Dynein cargo inh -0.49, S1P3 antag -44, Biofilm kill mix 9, S1P4 ag 3, Tb hexokinase -10 and S1P4 antagonist -5.
For COc1ccccc1C1Nc2cccc3cccc(c23)N1 the results were Dynein cargo inh -4.7*, S1P4 ag -2, Tb hexokinase -31, S1P4 antagonist 4 and Dynein inh conf inactive.
